Screening data as filed in PubChem.
An excerpt weighted towards active compounds, which were near 6.4% of everything screened.
PostGolgi ctrl: inhibits growth of the yeast control strain; inhibition, % at 10 µM; hit rate 5% among 98,000; efflux-deficient yeast background strain, growth absorbance A615, 16 h
PLK1 PBD inh: Plk1 (human) PBD binding inhibition; AID 693; inhibition, %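 (tested at about 20 µM)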; Plk1 PBD phosphopeptide binding, fluorescence polarization; P53350; hit rate 0.13% among 97,000; in the data active = inhibition above about 34%, passing the limit was not always enough
HIV Rev-RRE inh: HIV Rev-RRE protein-RNA interaction inhibition; P05866; Rev peptide-RRE RNA binding, FRET; inhibition, % at 8 µM; hit rate 0.79% among 97,000;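 active = inhibition above the screen-wide mean plus 3 SD, cut at about 35% in these data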;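 also: 0% = median DMSO wells and 100% = median Neomycin B control wells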
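assay system = Cy5-tagged RRE RNA duplex with fluorescein-tagged Rev peptide | incubation = 5 + 15 min at 25 °C | also added = labelled Rev peptide | measure = % inhibition of FRET ratio versus controls | benchmarks = DMSO wells as 0% and neomycin B wells as 100% inhibition | measured by = FRET fluorescence readout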
PostGolgi yeast: growth inhibition of a yeast mutant, post-Golgi transport screen; post-Golgi transport phenotypic cell assay; inhibition, % at 10 µM; hit rate 0.9% among 98,000;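 also: yeast cells grown in 1536-well plates; yeast grown about 18 h at 30C before absorbance read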
PLK1 kinase inh: blocks human PLK1 kinase activity. P53350. recombinant PLK1 kinase, TR-FRET peptide phosphorylation. inhibition, % at 10 µM. hit rate 0.53% among 97,000;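 active = inhibition of 50% or more in the single-concentration screen; inactive = inhibition below 50%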;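 also: 0% = DMSO max control and 100% = H-89 dihydrochloride min control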
EphB4 ephrin blk: antagonists of human EphB4-ephrin-B2 interaction. hit rate 0.15% among 97,000. P54760. EphB4 LBD / TNYL-RAW-Alexa532 peptide, fluorescence polarization. inhibition, % at 7 µM;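 active = inhibition above the screen-wide mean inhibition plus 3 SD, cut at about 15% in these data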;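 also: 0% = DMSO wells and 100% = excess unlabeled TNYL-RAW peptide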
Target sequence (P54760 whole entry, looked up, the tested form may be a part): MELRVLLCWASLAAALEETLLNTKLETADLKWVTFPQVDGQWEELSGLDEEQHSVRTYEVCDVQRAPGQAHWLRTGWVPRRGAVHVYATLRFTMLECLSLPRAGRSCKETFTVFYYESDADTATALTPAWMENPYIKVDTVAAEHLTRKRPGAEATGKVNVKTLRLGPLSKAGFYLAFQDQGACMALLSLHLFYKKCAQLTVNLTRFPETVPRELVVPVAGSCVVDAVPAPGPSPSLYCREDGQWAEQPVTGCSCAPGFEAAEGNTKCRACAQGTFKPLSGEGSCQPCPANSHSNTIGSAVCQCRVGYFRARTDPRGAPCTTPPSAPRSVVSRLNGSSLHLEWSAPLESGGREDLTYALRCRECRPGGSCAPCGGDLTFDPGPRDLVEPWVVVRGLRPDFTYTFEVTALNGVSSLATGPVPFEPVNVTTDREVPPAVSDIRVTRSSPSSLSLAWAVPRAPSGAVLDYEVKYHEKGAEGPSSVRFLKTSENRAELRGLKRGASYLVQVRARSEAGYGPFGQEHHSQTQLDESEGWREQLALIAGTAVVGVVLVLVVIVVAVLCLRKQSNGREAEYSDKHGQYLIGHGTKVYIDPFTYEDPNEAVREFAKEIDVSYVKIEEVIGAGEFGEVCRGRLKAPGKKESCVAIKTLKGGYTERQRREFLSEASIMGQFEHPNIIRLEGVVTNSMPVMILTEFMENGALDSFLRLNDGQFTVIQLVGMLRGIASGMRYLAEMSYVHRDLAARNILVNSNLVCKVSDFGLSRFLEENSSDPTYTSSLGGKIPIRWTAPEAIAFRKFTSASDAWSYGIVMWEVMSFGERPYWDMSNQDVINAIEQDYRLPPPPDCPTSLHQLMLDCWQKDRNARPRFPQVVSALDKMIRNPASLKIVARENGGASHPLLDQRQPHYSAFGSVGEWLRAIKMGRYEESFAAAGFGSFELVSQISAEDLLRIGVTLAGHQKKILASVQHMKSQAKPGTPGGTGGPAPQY
Numbers without * were called inactive; / = no result shown; [ ] = remark or other dose. Rule as the data show it, unless noted: active = inhibition above about 30%; inactive = the rest.

SMILES | PostGolgi ctrl | PLK1 PBD inh | HIV Rev-RRE inh | PostGolgi yeast | PLK1 kinase inh | EphB4 ephrin blk
CCOC(=O)c1cnn(-c2ccccc2)c1-n1cccc1C(=O)C(=O)Nc1ccc(F)cc1 | 17.8 | -31.7 | 0.1 | -10.4 | -5.2 | -4.6
CC(=O)OC(C(=O)NC1CCCCC1)c1cccc(C)c1 (centres undefined) | 6.5 | 11.9 | 3.6 | -6.0 | -7.4 | 3.1
CC1CCCCN1S(=O)(=O)c1ccc(NC(=O)c2cccs2)cc1 (centres undefined) | 33.1* | -19.4 | 9.4 | -11.7 | -9.3 | 3.9
Cn1nc(-c2ccc(Cl)cc2)c2cc(C(=O)N3CCN(c4ccccc4)CC3)sc21 | 6.7 | 8.3 | -5.1 | -4.4 | -4.9 | -7.7
COc1ccc(OC)c(-n2c(SCC(=O)N3CCc4ccccc43)nc3c(c2=O)SCC3)c1 | 41.4* | / | / | 8.6 | / | /
O=C(Nc1cccc(O)c1)c1cnn2cccnc12 | -5.2 | -5.9 | 3.1 | -3.9 | 57.4* | -3.5
O=S(=O)(NC1CCCCCC1)c1ccc(Br)s1 | / | -4.4 | 9.4 | / | -8.9 | 3.8
Clc1ccc(-c2noc(CN3CCN(c4ccccc4)CC3)n2)cc1 | -2.1 | 0.5 | 10.6 | -9.0 | -13.8 | 0.3
CC(=O)Oc1ccc(OC(C)=O)c(SCCCCCN2CCOCC2)c1 | 5.9 | 6.8 | 4.9 | 6.4 | -7.1 | 1.1
COc1ccc(C(=O)/C(=C/c2cccs2)c2nc3ccccc3o2)cc1 | 37.5* | 0.5 | 8.4 | 1.0 | 0.4 | 8.9
COc1ccc(CCNC(=O)C2CCC(CNc3c(N4CCCC4)c(=O)c3=O)CC2)cc1OC (centres undefined) | 4.4 | / | / | -2.3 | / | /
Cc1ccc(C2C3CSCC=C3C(C#N)=C(N)C2(C#N)C#N)cc1 (centres undefined) | 26.9 | / | / | 10.9 | / | /
CCOC(=O)c1cc(C#N)c(Oc2ccc(F)cc2)nc1-c1ccccc1 | 36.9* | -15.8 | 2.7 | 5.8 | -13.9 | -1.9
CC1CCN(C(=S)c2cn(Cc3ccc(F)cc3)c3ccccc23)CC1 | 18.6 | 4.5 | 3.6 | 2.9 | -15.7 | 6.0
Cc1ccccc1N=C(NOCc1ccccc1)c1nonc1N | 36.0* | -5.7 | 16.9 | 10.1 | -11.8 | 5.3
COc1cc(C)ccc1NC(=O)c1ccc(S(=O)(=O)N2CCOCC2)cc1 | 4.0 | 27.1 | 5.5 | -0.7 | -6.1 | -9.6
COC(=O)C1C2C=CC3(CN(c4cccc(C)c4)C(=O)C13)O2 (centres undefined) | 19.7 | 7.7 | 6.7 | -1.0 | -5.2 | 4.5
CCOC(=O)C1CCCN(S(=O)(=O)c2cc(OCC(N)=O)c(C)cc2Cl)C1 (centres undefined) | 33.1* | -3.8 | 2.7 | -0.5 | -15.9 | -2.8
Cc1cc(C(F)F)n2ncc(C(=O)O)c2n1 | -0.7 | 19.2 | 9.3 | -0.2 | -10.6 | 14.1
COc1ccc(OC)c(S(=O)(=O)Nc2ccc(O)c(Sc3ncn[nH]3)c2)c1 | 42.8* | 3.5 | 1.9 | -5.0 | -35.7 | -4.7
CC(=O)Nc1nnc(SCC(=O)NCCOc2ccccc2)s1 | 51.4* | -17.0 | 2.6 | 5.1 | -11.7 | -1.6
O=C(NCc1ccccc1)c1ccc(CN2CCOCC2)cc1 | 23.3 | / | / | 5.0 | / | /
O=C1Nc2cccnc2Sc2ccccc21 | 7.0 | 13.2 | 1.8 | 5.3 | -2.5 | -1.9
COc1ccc(OC)c(-c2cc(C(=O)N3CCN(c4ccccc4)CC3)no2)c1 | 32.9* | -10.3 | 5.7 | -8.2 | -10.5 | 4.2
Cc1ccc(NC(=S)N2CCC(N(C)CC3CCCO3)CC2)c(C)c1 (centres undefined) | 7.5 | -4.2 | 9.1 | 15.9 | -5.8 | 9.9
SMILES | PostGolgi ctrl | PLK1 PBD inh | HIV Rev-RRE inh | PostGolgi yeast | PLK1 kinase inh | EphB4 ephrin blk
N#C[C@@H]1[C@@H]2C(=O)N(c3ccc4c(c3)OCCO4)C(=O)[C@@H]2C2c3ccccc3C=CN21 (some centres undefined) | 9.7 | -5.2 | 41.8* | 6.3 | -14.4 | 2.2
NC(=O)c1oc2ccc(Cl)cc2c1NC(=O)CN1CCOCC1 | -2.2 | -19.2 | 4.4 | -0.6 | -0.2 | 4.7
Cc1ccc(OCc2nnc(SCC(=O)CC(=O)Nc3ccccc3)o2)cc1 | 33.0* | -12.6 | 5.5 | -9.3 | -1.2 | 10.2
Clc1ccc(CSc2nnc(-c3ccccn3)n2Cc2ccco2)c(Cl)c1 | 52.1* | 17.8 | 1.8 | 4.4 | 2.5 | 1.6
ON=Cc1cccn1-c1ccccc1 | -1.4 | -10.5 | 3.3 | 30.5* | 0.6 | 0.5
COc1cccc(-c2cc(C(=O)N3CCc4ccccc4C3)no2)c1 | 20.9 | -4.0 | 11.2 | 1.3 | -14.3 | 8.9
COc1ccc2nc(NC(=O)C(NS(=O)(=O)c3cccs3)C(C)C)sc2c1 (centres undefined) | 2.1 | -19.0 | 5.2 | -7.0 | -12.1 | -8.4
Cc1ccc(SCCC(=O)NCCSCc2ccccc2C)cc1 | 54.2* | 11.0 | 5.9 | 7.0 | -4.1 | -0.7
COc1ccc(-c2nc(-n3c(C)c(C(C)=O)c(C(C)=O)c3C)sc2C)cc1OC | 29.2 | -8.1 | 4.5 | -8.6 | -37.5 | 0.8
CCCSc1nnc(NC(=O)c2sc3nc(-c4cccs4)ccc3c2N)s1 | -7.6 | -87.4 | 105.5*[fluorescence artefact?] | -3.3 | -6.5 | 0.9
O=C(COC(=O)CSCC(=O)N1CCCCC1)Nc1ccc(Cl)cc1 | 36.1* | -15.4 | 6.1 | -3.2 | -6.8 | 1.5
Oc1ccc(C(=S)N2CCCCC2)cc1Cl | 18.9 | -9.1 | 5.2 | -4.5 | -9.9 | 2.1
O=C1CC(c2cccnc2)c2cc3c(cc2N1)OCCO3 (centres undefined) | -3.0 | / | / | -3.5 | / | /
Cc1ccc(-c2nnc(SCC#CCOC(=O)c3cccs3)o2)cc1 | 35.6* | 0.3 | 15.3 | -10.6 | -13.7 | 0.1
O=C(O)c1cccc(-n2cccc2/C=N/O)c1 | 0.0 | 20.5 | -5.2 | 6.8 | -11.8 | 0.8
CN(C)CCCNS(=O)(=O)c1ccc(Oc2ncc(C(F)(F)F)cc2Cl)cc1 | 12.7 | -12.8 | -1.4 | -3.1 | -7.3 | -4.5
Cn1ncc(C#N)c1/N=C/N(Cc1ccccc1)Cc1ccccc1 | 35.2* | 3.3 | 14.3 | 1.7 | -5.8 | -7.6
Cc1cc2ncn(C(=O)c3c(-c4ccccc4Cl)noc3C)c2cc1C | 3.7 | -7.2 | 10.4 | 0.6 | -4.7 | -4.7
O=C(NCCc1ccccc1)c1ccccc1NS(=O)(=O)N1CCCC1 | 13.8 | 1.6 | 7.5 | -2.8 | -23.7 | -3.0
O=C(COc1ccc(Cl)cc1)NCCSCc1cccc(Cl)c1 | 39.0* | -25.4 | 11.1 | 4.8 | -5.4 | -8.3
O=C(NCCCN1CCCC1=O)c1cc(=O)c2ccccc2o1 | 15.2 | -13.0 | 4.8 | -5.3 | -14.9 | -2.4
COc1nc(N(c2ccccc2)c2ccccc2)nc(-n2ccnc2)n1 | 95.7* | -16.8 | 11.6 | 93.8* | -10.1 | -2.9
Cc1cc(C)n(CCOc2ccc(Cl)cc2Cl)n1 | 35.0* | 12.9 | 13.2 | 10.5 | -5.2 | 4.3
